# Laboratory results from the EternaBench riboswitch data.
# Test system: MS2 coat protein
# Assay: apparent Kd, MS2 coat protein; higher = weaker binding; RNA-MaP array; FMN 200 µM where present
# In short: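 Green signal from SNAP-549-labelled MS2 coat protein was normalised to red-channel RNA signal and to the median Fmax of control clusters. The protein was titrated from 0.7 or 1.5 nM, doubling to 3 µM, without and then with constant ligand, over designs transcribed by stalled E. coli RNA polymerase on Illumina sequencing-chip clusters, in 100 mM Tris-HCl pH 7.5, 80 mM KCl, 4 mM MgCl2, BSA, DTT, yeast tRNA and Tween-20. The apparent Kd is the median of filtered per-cluster binding-curve fits.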
# [1] = designed as: OFF switch for flavin mononucleotide, no ligand
# [2] = ligand present: flavin mononucleotide, designed as: OFF switch for flavin mononucleotide
# [3] = designed as: ON switch for flavin mononucleotide, no ligand
# [4] = ligand present: flavin mononucleotide, designed as: ON switch for flavin mononucleotide
Sequence,apparent Kd [1] [nM],apparent Kd [2] [nM],apparent Kd [3] [nM],apparent Kd [4] [nM]
AUCAGCUCGUCAGGAUAUACGUCACUGCUUCGGCAGUGUGGUAAGAUCACAUGAGGAUCACCCAUGUAGAAGGGACGAGCUGAU,38.4,754,,
UAGUAUAAGGGCAUUACACAUGAGGAUCACCCAUGUACGUUAGAGGAUAUGCAUUACAGUUGAAAGUAGAAGGUUAGAGAAGGG,40.5,46.5,,
UAGGUUCGAGGAUAUACAUAGAUACAGAUACAUGUAGACGUACAUGAGGAUCACCCAUGUAGAAGGCGAAUAUA,80.9,186,,
UGGUACUAGGGAGGAUAUUGGAAGAUACAUGAGGAUCACCCAUGUUUAAGAAUGCCGAGAGGCAACUAGAAGGCCCUAGUACCU,,,8.37,5.09
GCCUCAUAGUAGAAGGGACUUCGGCUGUUAAGCAUCAUCUCCAUAUCACAUGAGGAUCACCCAUGUCAGGAUAUACUAAGAGGC,6.95,14.4,,
CAUUAAUUCAUUAUAGUAAUUUUACAGGAUAUGUAACAUGAGGAUCACCCAUGUAUUCUAGGUUAACAGAAGGGUAUUACUUGU,28.9,20.7,,
UGGCAAGUAGGAUAUUGGGUGUGGGACAUGAGGAUCACCCAUGUGAUCACUCAAUCUCUCCGAGAAGGGCUAAGAA,14,15.4,,
AUAGUAGAAGUGAGGAUAUCGUAGAUUUUAGGAAACGAGAAGGCACAUGAGGAUCACCCAUGUAAGAUGGAGGU,280,298,,
GUAUGGAGUACAGGAUAUGUUAGUUUUAAGUGUAUUGGUUAUUACUUAAUUACAGAAGGGUAUUACAUGAGGAUCACCCAUGUA,,,13.6,10.6
UUUUAACAUGAGGAUCACCCAUGUGAGGAUAUCGAAAUUUAUAUUAAUAUUUAUUUAACGAGAAGGCACAUUUU,96.4,88.4,,
CAGGUAGACUGAGGAUAUACAUACCAUCAGCUAGUCUAUCUAGCUGUCACAUGAGGAUCACCCAUGUAGAAGGCAGUCUGCCUG,30.5,122,,
CUGGUUGUCGUAGGAUAUGUAGGAUAUUCCUACAUGAGGAUCACCCAUGUUCGCAUGGAAGAAGGACAGAAGGACGAUGACCAA,,,1160,8.77
AAAAAAAGAUCACAGGAUAUACGAAAAAAAACAUGAGGAUCACCCAUGUAAAAAAAAAAAAAAAAGUAGAAGGGUGAUCCAAAAAA,,,160,279
AGAUUCAUGGCCCGUUCGGGCUCACAUGAGGAUCACCCAUGUGAGGAUAUGAUGUACCUGAUUCAUCAGAAGGCGCAUGCGAAA,7.69,20.8,,
AAUUAGGUCACAGGAUAUACAACAACCAAUGCUGUAGAAGGGUGACACAUACUUAGCUGACAUGAGGAUCACCCAUGUAACCAC,,,31.4,8.87
AUUUUUAAGGUAGGAUAUAGUAUAAUGGUUUAAUUAGAAGGAUCUCACAUGAGGAUCACCCAUGUAAUAGGAUUACCCAUGUAU,38.8,26.8,,
GUCAGCUCGUGAGGAUAUACAUGUGCUGGAAACAGCACUAUUAUGUUCACAUGAGGAUCACCCAUGUAGAAGGCACGAGCUGAU,16.2,24.9,,
UCAGGCUUCGAGAAGGACAUGAGGAUCACCCAUGUUAGUUUGAAGCAGCCGUGAGGCUGCAUCAUGUAGGAUAUCGGAGUCUGC,6.47,11.7,,
AUCAGCUCGUCAGGAUAUACAUCACUGCUUCGGCAGUGUAUUAAGAUUACAUGAGGAUCACCCAUGUAGAAGGGACGAGCUGAU,17.2,20.8,,
GUGUAGCAAGGAUAUACAUGAGGAUCACCCAUGUGAAUAAGAUAGAAUAAGAUAAAGUGUAGAAGGUGUAGUGU,35.3,35.7,,
GUCAGCUCGUGAGGAUAUACAUCACUGCUUCGGCAGUGUAUUAAGAGUACAUGAGGAUCACCCAUGUAGAAGGCACGAGCUGAU,17.3,19.6,,
CAGUGCUGUCGAGAGGAUAUGCGGUGAUGGACAUGAGGAUCACCCAUGUUAGCGACAGCAUCACGGCAGAAGGCUCUACCCACUG,,,29.4,17
UUCAUGUGAGGAUAUGUGUACUGUUUUUUGUUUAGAUGUACACAGAAGGCACAUGAGGAUCACCCAUGUAGUAC,49.5,20.4,,
AGCAGACGAGGAUAUAGAUGGAAUGACAUGAGGAUCACCCAUGUGAUCGAUCUAUUGGGUUUAGAAGGUGUCUGCU,15.2,15.4,,
UUUCCACAUGAGGAUCACCCAUGUGAGGAUAUGGAGCGCGACCGCGCGGUCGCGUACACCAGAAGGCGCAUGAU,31.9,91,,
UAACCGUGAGGAUAUACAUGAGGAUCACCCAUGUAGCAAGCUACGUAACCCACCAUAUGUAGAAGGCACUAGGU,73.1,47.6,,
AGUUGUAAACAGAACAUGAGGAUCACCCAUGUGCUCUCGUGUAAGGAUAUACAUUCGUAUGGAAAGUAGAAGGUACUAAUUAUG,,,78.4,78.7
GAGCUCGAUGAGAAGGGUUACAUGAGGAUCACCCAUGUCGACCUUGGCGUAACAGGAUAUCAUCGGGCUCAGUGCGUUGACACA,29.2,171,,

Sequence,apparent Kd [1] [nM],apparent Kd [2] [nM],apparent Kd [3] [nM],apparent Kd [4] [nM]
UUGCGGUAGGAGAAGGACAGAGGCUUCAUUACAUACAUGAGGAUCACCCAUGUAGGAUAUCCUACCUAACGCGGCCUCCUCCUG,11.1,19.8,,
AUCAGCUCGUCAGGAUAUACGUCACUGCGUCAGCAGUGUUGUAAGAUCACAUGAGGAUCACCCAUGUAGAAGGGACGAGCUGAU,5.91,10.2,,
GCCAGCGCAUGAGGAUAUGCUCCCGUUUCGGGAGCAGAAGGCAUGUCAUAAGACAUGAGGAUCACCCAUGUAGUUAAGAUGGCA,,,258,13.6
GCGCGCUAAGGAUAUACAUGAGGAUCACCCAUGUUGCUCUGAUGAGCGGGUGUAAGCUGUAGAAGGUAGAGCAA,61.9,123,,
GACUUGCGCACAGGAUAUCCACAGAGCGGACGUGGAGAAGGGUGACAUGAGGAUCACCCAUGUACGUAAGUCUGGAUCACUUCC,,,29.4,26.1
UAUAUAUAGUAAGGAUAUGUAUUAAUUCUAUAAACAGAAGGUACUGACAUGAGGAUCACCCAUGUUUUAGUGUGGGCAUGUAGA,49.3,56,,
AUGGCGACGUAGAAGGGUGACAUGAGGAUCACCCAUGUGCCGAUACUUCUCGAGAUGUGUCGGCCACAGGAUAUACGUACCAUC,,,52.3,58.3
UAAACACCCUCAUGUGCCUGAGGACAUGAGGAUCACCCAUGUAAGGAUAUAGCCAUUAAAUCUAACUAGAAGGUAUAGGACAUC,925,540,,
UGUUGUAUUACAGGAUAUCUAUUGUAUUUAUUUAGAGAAGGGUAUUCACAUGAGGAUCACCCAUGUAUAUACGAGGAAGUUGUG,,,63.9,70.8
AGCUGUGGCCGAGGAUAUCACGAACCAUGGAAAACCAUGGAACUCAUACAUGAGGAUCACCCAUGUGAGAAGGCGGUCUCAGCA,34.1,29.6,,
GGUGUACAUGAGGAUCACCCAUGUCGUACGACAUGAGGAUAUGUACAGACUUCGGUCUGUACAGAAGGCAUGUGUC,,,249,26.4
UGUCGGAGCAGAGGAUAUUACAUGAGGAUCACCCAUGUAUGAACCAAUAGCUGGAAACAGCAAUGUAAGAAGGCUGCUGCGACA,12.8,182,,
CCGGCGGGAGGAUAUACAUGAGGAUCACCCAUGUGCUUCAGCUAGGAGACUAGCAUUGGUAGAAGGCCCGCCGG,19,160,,
UUACUAUUGGAGAAGGGUCCAUCAUAUAGAAGGACAGGAUAUCCAACAUGAGGAUCACCCAUGUGUCACCCAUAUGAGGAUCAC,41.4,82.2,,
UGUUAAUUGUAGAAGGGUGACAUGAGGAUCACCCAUGUACUAAUGCGAUUUACGGCGCAUGUUCCACAGGAUAUACAGUUGAGU,,,1270,274
CACUGCAUGUAAGGAUAUCGACUGGAAUACAGUCGAGAAGGUACAUGAGGAUCACCCAUGUAAAUAAUAAUAAAUAAAGCAGUG,15.3,24.4,,
UGGAUGGUAUGAGGAUAUGCGCGCGAAACGCGCGCAGAAGGCAUGUCAAUAGACAUGAGGAUCACCCAUGUACUAUCCAUCCAC,,,121,9.41
UCUUAUCUAGGAUAUCCACCUCCUCACAUGAGGAUCACCCAUGUGCAGAACAACGGUCUCGGAGAAGGAGGUAUUG,25.9,25.3,,
AUUUUUUGUCAUGUACAUGAGGAACAUGAGGAUCACCCAUGUAGAAGGAAUUUUUUUAAGUUUAGUUAGGAUAUACAUAUAUUU,53.9,30,,
GUCAGCUCGUGAGGAUAUACAACACUGCUUCGGCUGUGUAUUAAGAUCACAUGAGGAUCACCCAUGUAGAAGGCACGAGCUGAU,13.5,202,,
CUUUUGUGAGGAUAUUAGUAGUAAAUAAAUAAUAUUACUACUGAGAAGGCACAUGAGGAUCACCCAUGUUCCUC,37,302,,
GAAGCAUGCAAUAACAUGAGGAUCACCCAUGUGAAAACACGUGAGGAUAUUGAUCUGAAGAAGAUCGAGAAGGCACCGUGCUAA,,,13.4,9.92
UUCAGCUCGUGAGGAUAUACAUGUGCUGGAAACAGCACUAAAGAUUUCACAUGAGGAUCACCCAUGUAGAAGGCACGAGCUGAG,16.2,39.4,,
AACGUGGCAAAGGAUAUCCACACGGCAAAGCCGGGAGAAGGUUGCACAUGAGGAUCACCCAUGUGAACCAAACA,14.9,17.8,,
GAUUACAUCACAGGAUAUAGAAUAAAACAGAUUUUAGAAGGGUGAGCCUCGUCGACCGCGACAUGAGGAUCACCCAUGUUGUGU,,,18.4,35.7
AGGAGGUUAGGAUAUGCUGCUCGUCACUUGCGUGAUGAGUAGCAGAAGGAACAUGAGGAUCACCCAUGUAAAAA,30.2,31.9,,
GCACAUGAUACAGGAUAUGUAUUGGAAUAUAUAAUGAAUUAGAUGAAAUUGACAGAAGGGUAGACAUGAGGAUCACCCAUGUGC,324,186,,
